SENP1 inh: blocks the human SENP1 SUMO protease catalytic domain; Q9P0U3; recombinant SENP1 catalytic domain, CyPet-SUMO1-YPet FRET cleavage; inhibition, % at 10 µM; 360,000 compounds, 0.21% hits;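 active = inhibition at least 30% at 10 µM, raw YFP signal under a set limit, fluorescence ratio 0.5 to 1.5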;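 also: 0% = enzyme with DMSO and 100% = no enzyme wells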
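Assay system – human recombinant His6-tagged SENP1 catalytic domain enzyme · Input – SENP1 enzyme, 20 pM final · Buffer or medium – Tris pH 8 buffer plus EDTA, NaCl, BME, BSA, NP40, catalase · Schedule – 50 min reaction at room temperature · Technique – FRET read of cyan and yellow fluorescence · Control set – no-enzyme wells low, DMSO-plus-enzyme wells high control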
FAS-TE inh: FAS thioesterase (human) inhibition; AID 602261; recombinant FAS-TE, OMFH fluorogenic substrate, fluorescence endpoint; 360,000 compounds, 0.67% hits; inhibition, % at 15 µM; P49327;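 active = compounds whose normalised, plate-corrected inhibition of enzyme fluorescence in the single-dose primary screen is 50% or more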;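 also: 0% = DMSO with enzyme and 100% = substrate without enzyme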
ADAM10 inh: ADAM10 inhibition, QFRET primary screen. 370,000 compounds, 0.62% hits. inhibition, % at 7 µM. O14672. recombinant ADAM10, EDANS/DABCYL FRET peptide cleavage, 3 h;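 active = inhibition above a per-campaign cutoff equal to the mean of compounds falling between control-based bounds plus 3 SD, cut at about 20% in these data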;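 also: 0% = DMSO wells while the 100% control is not disclosed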
ADAM17 inh: inhibits human ADAM17; P78536; recombinant ADAM17, EDANS/DABCYL FRET peptide cleavage; inhibition, % at 6.95 µM; 370,000 compounds, 0.83% hits; AID 720648;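 active = inhibition above the mean of compounds lying between control limits plus 3 SD, set per campaign, cut at about 8.5% in these data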;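 also: 0% = DMSO-only wells as the low control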
Target sequence (P78536 215-824 limits assumed): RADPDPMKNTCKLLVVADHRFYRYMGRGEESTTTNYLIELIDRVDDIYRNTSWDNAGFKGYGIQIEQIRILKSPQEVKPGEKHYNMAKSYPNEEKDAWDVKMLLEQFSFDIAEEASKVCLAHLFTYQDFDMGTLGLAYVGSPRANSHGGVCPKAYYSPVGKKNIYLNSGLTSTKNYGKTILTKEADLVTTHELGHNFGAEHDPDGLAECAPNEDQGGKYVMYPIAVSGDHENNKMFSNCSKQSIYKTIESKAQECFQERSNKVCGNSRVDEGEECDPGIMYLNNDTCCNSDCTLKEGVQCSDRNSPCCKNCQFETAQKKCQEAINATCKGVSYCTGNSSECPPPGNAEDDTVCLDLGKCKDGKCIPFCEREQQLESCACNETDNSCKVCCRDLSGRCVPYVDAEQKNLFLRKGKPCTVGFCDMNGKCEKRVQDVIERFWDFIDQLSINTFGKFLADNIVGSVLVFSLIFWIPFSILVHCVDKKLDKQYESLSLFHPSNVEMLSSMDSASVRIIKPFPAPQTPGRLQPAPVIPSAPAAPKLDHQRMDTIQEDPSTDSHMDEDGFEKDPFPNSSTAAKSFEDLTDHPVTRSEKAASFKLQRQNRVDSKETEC
ADAM10 confirm: human ADAM10 inhibition, confirmation. shares compounds with ADAM10 inh. ADAM10 QFRET peptide cleavage, EDANS fluorescence. inhibition, % at 6.95 µM. 2,100 compounds, 1% hits;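 active = inhibition above about 20% chosen separately for each screening run, limit read from the data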;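 also: 0% = DMSO wells and 100% = marimastat wells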
ADAM17 counter: inhibits human ADAM17 in ADAM10 exosite counter-screen | shares compounds with ADAM10 inh | ADAM17 QFRET peptide cleavage, EDANS fluorescence | inhibition, % at 6.95 µM | 2,100 compounds, 0.5% hits | AID 743214;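 active = mean triplicate inhibition above the solvent-only control wells' mean plus 3 SD, cut at about 12% in these data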;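 also: 0% = DMSO wells and 100% = marimastat wells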
ADAM10 ctr: counter-screen for ADAM17 exosite inhibitors: inhibitors of human ADAM10. shares compounds with ADAM17 inh. recombinant ADAM10, EDANS/DABCYL FRET peptide cleavage, 3 h. inhibition, % at 6.95 µM. 2,900 compounds, 47% hits;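 active = mean inhibition over the triplicate runs exceeds the activity threshold set in the earlier primary screen, cut at about 20% in these data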;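 also: 0% = DMSO wells and 100% = marimastat wells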
ADAM17 confirm: human ADAM17 inhibition, confirmation; recombinant ADAM17, EDANS/DABCYL QFRET peptide cleavage; inhibition, % at 6.95 µM; shares compounds with ADAM17 inh; AID 743257; 2,900 compounds, 65% hits;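 active = mean inhibition across replicates above the hit cutoff set in the primary screen, cut at about 8.5% in these data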;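 also: 0% = DMSO wells and 100% = marimastat wells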
Numbers without * were called inactive; nt = no result shown. Hits are enriched below; roughly 1.9% of the tested compounds scored in any of these assays.

SMILES	SENP1 inh	FAS-TE inh	ADAM10 inh	ADAM17 inh	ADAM10 confirm	ADAM17 counter	ADAM10 ctr	ADAM17 confirm
CC1S/C(=N/N=C/c2cccs2)NC1=O (configuration not stated)	0.9	-6.5	0.0	2.8	nt	nt	nt	nt
CCOc1ccc(C(=O)CCC(=O)Nc2ccc(C)c(S(=O)(=O)N3CCCCC3)c2)cc1	-0.1	20.1	28.4*	9.1*	6.1	3.3	26.8*	13.0*
COc1cc(/C=C/C=C2/CC/C(=C/C=C/c3ccc(O)c(OC)c3)C2=O)ccc1O	-3.1	-61.7	22.1*	16.7*	2.4	1.4	6.3	5.1
Cc1ccc(S(=O)(=O)N2CCC(=O)N([C@H](COC(=O)Nc3ccccc3)Cc3ccccc3)CC2)cc1	1.7	12.4	19.9*	8.9*	2.8	1.2	19.0	13.0*
CC1(Cc2ccccc2OC(F)(F)F)C(=O)Nc2ccc(-c3ccsc3)cc21 (configuration not stated)	2.6	24.1	29.8*	10.0*	7.7	3.0	23.9*	13.8*
O=C(Nc1cccc(F)c1)c1cc(S(=O)(=O)NCCC2=CCCCC2)ccc1F	3.4	36.3	23.8*	9.1*	8.2	2.2	22.5*	14.5*
O=C(NCCc1ccccc1)OCc1cn(Cc2ccccc2F)nn1	nt	nt	4.2	-0.1	nt	nt	nt	nt
CC(C)Oc1cc(NC(=O)CS(=O)CC(=O)N(C)C)c(Cl)cc1Cl (configuration not stated)	-0.6	-1.8	-3.9	-0.5	nt	nt	nt	nt
O=S(=O)(NCC(Nc1ccc(Cl)cc1)c1ccccc1)c1ccccc1 (configuration not stated)	1.7	24.0	53.0*	26.2*	10.5	3.4	45.9*	22.2*
Cc1ccc(S(=O)(=O)N(CCCO)CC(O)CON=C2c3ccccc3-c3ccccc32)cc1 (configuration not stated)	-6.7	27.4	34.6*	18.8*	6.9	2.9	19.4	12.0*
Cc1cccc(-n2ncc3c(NCc4cccs4)ncnc32)c1	1.6	15.1	23.4*	12.0*	2.6	0.5	12.3	9.6*
CC(=O)c1ccc(NC(=S)NC(=O)/C=C/c2ccco2)cc1	-5.1	3.2	-1.0	-0.7	nt	nt	nt	nt
OCCNc1nc(Nc2ccccc2OC(F)(F)F)nc(N2CCCC2)n1	2.2	-2.4	1.1	-4.2	nt	nt	nt	nt
C[C@H]1[C@@H](OC(=O)Nc2ccc(C(F)(F)F)cc2)CC[C@@]23CCCN2C(=O)CCC[C@@H]13	nt	nt	5.1	1.4	nt	nt	nt	nt
O=C(O)c1ccccc1NS(=O)(=O)c1ccc(NNC(=S)Nc2ccc(OC(F)F)cc2)c([N+](=O)[O-])c1	2.0	3.7	23.7*	10.8*	0.2	0.4	19.4	11.9*
CCC(C)(C)C1CCc2[nH]nc(C(=O)NCCN3CCOCC3)c2C1 (configuration not stated)	2.2	-6.3	5.8	1.8	nt	nt	nt	nt
CN(C(=O)COC(=O)COc1ccc(N(C)S(=O)(=O)c2ccc(Cl)cc2)cc1)c1ccccc1	-0.6	20.4	15.7	18.4*	nt	nt	18.3	6.1
COc1ccc(S(=O)(=O)Nc2ccc(C)cc2)cc1N(C)S(=O)(=O)c1ccc(Cl)cc1	2.3	19.6	32.2*	18.7*	7.5	2.0	39.7*	20.9*
COc1ccc(C(C)=O)cc1CC1(C)C(=O)Nc2ccc(-c3cccc(C(F)(F)F)c3)cc21 (configuration not stated)	-0.3	23.2	27.0*	9.8*	8.7	2.5	24.1*	14.2*
CC(C)C[C@@H]1COc2cc(Br)ccc2S(=O)(=O)N1Cc1cn(Cc2ccccc2)nn1	nt	nt	-10.8	-4.7	nt	nt	nt	nt
Cc1cc2c(c(=O)o1)[C@@]1(C(=O)N(C)c3ccc([N+](=O)[O-])cc31)C1=C(CCCC1=O)O2	nt	nt	4.1	8.7*	nt	nt	0.0	3.9
OC(c1cccc(Cl)c1)c1ncc(-c2cccc(C(F)(F)F)c2)[nH]1 (configuration not stated)	-0.3	17.4	29.3*	9.2*	1.6	0.6	23.3*	14.1*
CN1CCS/C1=C\C=C1/SC(=S)N(CC(=O)O)C1=O	67.8*	-108.3	25.3*	10.5*	1.8	0.2	16.7	10.8*
COc1ccc(C(=O)C2(C(=O)NCCO)CC(c3ccccn3)=NO2)cc1 (configuration not stated)	nt	nt	-1.0	-2.0	nt	nt	nt	nt
OCCNc1nc(Nc2ccccc2Oc2ccccc2)nc(N2CCCC2)n1	1.5	9.3	27.4*	11.5*	6.7	1.3	20.9*	12.9*
SMILES	SENP1 inh	FAS-TE inh	ADAM10 inh	ADAM17 inh	ADAM10 confirm	ADAM17 counter	ADAM10 ctr	ADAM17 confirm
Cc1ccc(NC(=O)c2nc(S(=O)(=O)Cc3ccccc3)ncc2Cl)cc1	2.0	40.7	2.7	0.0	nt	nt	nt	nt
Oc1c(Cl)cc(Cl)c2cccnc12	2.7	3.6	5.8	1.1	nt	nt	nt	nt
Cc1ccc(S(=O)(=O)N2CCC(=O)N(C(COCc3ccccc3)Cc3ccccc3)CC2)cc1 (configuration not stated)	4.5	27.5	-2.8	-2.1	nt	nt	nt	nt
COc1cccc(CN(C(=O)Cc2c[nH]c3ccccc23)C(C(=O)NC2CCCCC2)c2ccc(C)o2)c1 (configuration not stated)	-3.4	27.6	21.8*	11.2*	9.6	2.8	32.6*	16.4*
CC(=O)c1cccc(-c2ccnc3c2CC(C(=O)Nc2cccc(Oc4ccccc4)c2)O3)c1 (configuration not stated)	-0.9	22.8	18.0	9.4*	nt	nt	24.5*	9.9*
CCCCn1nnnc1C(c1cc2ccccc2o1)N1CCN(c2cc(C)nc3ccccc23)CC1 (configuration not stated)	-4.7	23.2	9.8	8.8*	nt	nt	-13.0	0.7
CC(O)(c1ccccc1)c1nc(/C=C/c2ccccc2)cs1 (configuration not stated)	4.1	20.1	14.7	4.4	nt	nt	nt	nt
CCN(c1ccccc1)S(=O)(=O)c1ccc(C(=O)Nc2cc(C)ccn2)cc1	0.7	17.5	-1.2	0.8	nt	nt	nt	nt
COC(=O)C1=C(C)N(Cc2ccccc2C(F)(F)F)C(=NCc2ccc(C(F)(F)F)cc2)NC1c1ccccc1 (configuration not stated)	nt	nt	-1.5	-1.2	nt	nt	nt	nt
Cc1ccc(NC(=O)c2cc([N+](=O)[O-])ccc2N2CCOCC2)cc1S(=O)(=O)N(C)C	-1.4	37.7	10.3	-3.7	nt	nt	nt	nt

From PubChem
